Structures are written as SMILES. Calls of active or inactive are those of the source. No cut-off for these calls is given here. A value given as a limit tells only on which side of the number the result lay.

Experimental findings from ChEMBL document CHEMBL1159102, “Design, synthesis, and evaluation of 2-aryl-7-(3',4'-dialkoxyphenyl)-pyrazolo[1,5-a]pyrimidines as novel PDE-4 inhibitors” (Bioorg Med Chem Lett, 2010) are described below.

Assay [1] concerns the target T1, 3',5'-cyclic-AMP phosphodiesterase 4D (Homo sapiens, UniProt Q08499). Description: Inhibition of human PDE4D.
The target in assay [2] is T1, 3',5'-cyclic-AMP phosphodiesterase 4D. The assay is described as follows: Inhibition of human PDE4D in U937 cells assessed as cAMP level at 10 uM relative to control. The assay is classed as cell-based. Details: scale not given: the % may be the effect or the level left. The note with it: U-937. A digest of the protocol: (§1)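 cAMP content of U937 cells was measured after compound exposure and reported as a percentage of the untreated control level. Separately, an EC50 was derived for cAMP accumulation in the same cells.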

A short description of assay [3]: Inhibition of PDE7.
Assay [4] deals with cGMP-specific 3',5'-cyclic phosphodiesterase (Homo sapiens, UniProt O76074). Description: Inhibition of PDE5.
A short description of assay [5]: Inhibition of PDE3.
Assay [6] deals with Mus musculus. Description: Inhibition of ovalbumin-induced eosinophil peroxidase activity in mouse bronchoalveolar lavage fluid at 100 mg/kg measured after 62 hrs of ovalbumin challenge relative to control. The following applies: Lung. The assay is classed as functional. A digest of the protocol: (§2)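 Mice received an ovalbumin inhalation challenge, with compounds given in 0.5% CMC vehicle. Bronchoalveolar lavage fluid was collected 62 h after OVA inhalation, and eosinophil peroxidase activity was measured as a marker of eosinophil infiltration. Data are mean ± SD, n = 9–10 per group, compared with the vehicle group.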

A short description of assay [7]: Inhibition of PDE4.
For assay [8], the system named is Mus musculus. Description: Inhibition of ovalbumin-induced airway hyperresponsiveness in mouse at 100 mg/kg measured after 48 hrs of ovalbumin challenge. It is filed as functional, organism-based. Further details: dose 100 mg/kg.
Assay [9] addresses T1, 3',5'-cyclic-AMP phosphodiesterase 4D. Description: Inhibition of human PDE4D in U937 cells assessed as cAMP accumulation. The assay is classed as cell-based, U-937. A digest of the protocol: as §1
Assay [10] shares this target. The assay is described as follows: Inhibition of human PDE4D in U937 cells assessed as cAMP level at 20 uM relative to control. The assay is classed as cell-based. Details: scale not given: the % may be the effect or the level left. The note with it: U-937. A digest of the protocol: as §1
On the technique in general: cAMP levels reflect the balance of adenylyl cyclase and phosphodiesterase activity.

The subject of assay [11] is Mus musculus. The assay is described as follows: Inhibition of ovalbumin-induced eosinophil peroxidase activity in mouse bronchoalveolar lavage fluid at 30 mg/kg measured after 62 hrs of ovalbumin challenge relative to control. The note with it: Lung. The assay is classed as functional. A digest of the protocol: as §2
Assay [12] deals with Mus musculus. Description: Inhibition of ovalbumin-induced airway hyperresponsiveness in mouse at 30 mg/kg measured after 48 hrs of ovalbumin challenge. It is filed as functional, organism-based. Further details: dose 30 mg/kg.

T1 sequence (Q08499 whole entry): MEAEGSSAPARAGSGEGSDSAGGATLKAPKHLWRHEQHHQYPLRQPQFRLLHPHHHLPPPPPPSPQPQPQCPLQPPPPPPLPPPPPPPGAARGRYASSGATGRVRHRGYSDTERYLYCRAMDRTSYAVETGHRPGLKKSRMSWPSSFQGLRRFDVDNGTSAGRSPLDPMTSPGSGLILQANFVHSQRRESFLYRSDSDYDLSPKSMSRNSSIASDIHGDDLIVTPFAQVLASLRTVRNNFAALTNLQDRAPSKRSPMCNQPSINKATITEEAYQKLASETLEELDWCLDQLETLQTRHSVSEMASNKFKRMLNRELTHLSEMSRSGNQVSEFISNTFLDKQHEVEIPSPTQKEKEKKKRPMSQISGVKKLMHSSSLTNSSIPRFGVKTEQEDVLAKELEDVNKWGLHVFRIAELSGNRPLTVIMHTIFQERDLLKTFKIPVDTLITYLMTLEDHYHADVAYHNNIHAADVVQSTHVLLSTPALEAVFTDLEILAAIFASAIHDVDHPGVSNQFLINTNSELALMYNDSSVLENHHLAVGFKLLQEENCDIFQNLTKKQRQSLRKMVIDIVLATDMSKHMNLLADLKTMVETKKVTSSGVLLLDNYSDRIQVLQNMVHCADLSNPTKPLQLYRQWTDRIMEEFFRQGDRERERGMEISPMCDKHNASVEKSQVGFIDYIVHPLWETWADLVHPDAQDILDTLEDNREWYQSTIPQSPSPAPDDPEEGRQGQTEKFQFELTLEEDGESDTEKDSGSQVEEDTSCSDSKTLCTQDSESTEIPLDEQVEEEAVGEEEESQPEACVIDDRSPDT

A word on the IC50: it is the concentration that inhibits the measured activity by half. `COc1ccc(-c2ccnc3cc(-c4ccc(Br)cc4)nn23)cc1OC1CCCC1` registered an IC50 in [1] of 130 nM.

As for `FC(F)Oc1ccc(-c2ccnc3cc(-c4cccc(I)c4)nn23)cc1OCC1CC1`, the Activity in [2] amounted to 19.8%. The IC50 was more than 5000 nM in assay [3], more than 5000 nM in assay [4], 6 nM in [1] and 2000 nM in assay [5].

`N#CCCNc1cccc(-c2cc3nccc(-c4ccc(OC(F)F)c(OCC5CC5)c4)n3n2)c1` displayed an IC50 in [1] of 83 nM.

Broadly, the inhibition in vivo is the percentage by which the read-out fell short of the control. Usually EC50 stands for the concentration giving half of the maximal effect. `[O-][n+]1cccc(-c2cc3nccc(-c4ccc(OC(F)F)c(OCC5CC5)c4)n3n2)c1` displayed an inhibition in vivo at 100 mg/kg in the assay on Mus musculus [6] of 50%. In addition, the IC50 is more than 5000 nM in [3]; 26 nM in assay [7]; more than 5000 nM in assay [4]; 42 nM in assay [1]; more than 5000 nM in [5]. In addition, in the assay on Mus musculus [8], the inhibition entry is “Active”. Also, the EC50 in [9] came out at 1610 nM.

In assay [1], `Fc1cccc(-c2cc3nccc(-c4ccc(OC(F)F)c(OCC5CC5)c4)n3n2)c1` returned an IC50 of 100 nM.

On to `COc1cccc(-c2cc3nccc(-c4ccc(OC)c(OC5CCCC5)c4)n3n2)c1`, for which the Activity in [10] came out at 20.1%. Also, half-maximal inhibition in [1] (IC50) required 40 nM.

As to `COc1ccc(-c2ccnc3cc(-c4cccc(Cl)c4)nn23)cc1OC1CCCC1`, in [10], the Activity was found to be 19.7%. Moreover, the midpoint of inhibition in assay [1], the IC50, lay at 20 nM.

Molecule `CC(C)OC(=O)c1cccc(-c2cc3nccc(-c4ccc(OC(F)F)c(OCC5CC5)c4)n3n2)c1` displayed an IC50 in assay [1] of 40 nM.

Take `FC(F)Oc1ccc(-c2ccnc3cc(-c4cc(Cl)cc(Cl)c4)nn23)cc1OCC1CC1`: half-maximal inhibition in [1] (IC50) required 100 nM.

Regarding `COc1ccc(-c2cc3nccc(-c4ccc(OC)c(OC5CCCC5)c4)n3n2)cc1`, the IC50 in assay [1] amounted to 60 nM.

Turning to `O=C(c1cccc(-c2cc3nccc(-c4ccc(OC(F)F)c(OCC5CC5)c4)n3n2)c1)N1CCCCC1`, the half-maximal inhibitory concentration (IC50) in assay [1] turned out to be 65 nM.

Regarding `FC(F)Oc1ccc(-c2ccnc3cc(-c4cccc(C(F)(F)F)c4)nn23)cc1OCC1CC1`, the half-inhibitory concentration (IC50) in [1] stood at 190 nM.

In assay [1], `COc1ccc(-c2ccnc3cc(-c4ccccc4OC)nn23)cc1OC1CCCC1` displayed a 50% inhibitory concentration (IC50) of 70 nM.

Turning to `CCNC(=O)c1cccc(-c2cc3nccc(-c4ccc(OC(F)F)c(OCC5CC5)c4)n3n2)c1`, in assay [1], 28 nM corresponded to half-maximal inhibition (IC50).

Take `CNc1cccc(-c2cc3nccc(-c4ccc(OC(F)F)c(OCC5CC5)c4)n3n2)c1`: half-maximal inhibition in assay [1] (IC50) was put at 40 nM.

`C=CCOc1cccc(-c2cc3nccc(-c4ccc(OC(F)F)c(OCC5CC5)c4)n3n2)c1` yielded an IC50 in assay [1] of 32 nM.

Molecule `O=C(Nc1c(Cl)cncc1Cl)c1ccc(OC(F)F)c(OCC2CC2)c1` [ROFLUMILAST] registered an inhibition in vivo at 30 mg/kg with Mus musculus [11] of 50%. Further, the inhibition entry in the assay on Mus musculus [12] is “Active”.

In turn, `N#CNc1cccc(-c2cc3nccc(-c4ccc(OC(F)F)c(OCC5CC5)c4)n3n2)c1` displayed a half-inhibitory concentration (IC50) in assay [1] of 40 nM.

In the case of `COc1cccc(-c2cc3nccc(-c4ccc(OC(F)F)c(OCC5CC5)c4)n3n2)c1`, the Activity in assay [2] was 44.4%. Also, in assay [1], the IC50 stood at 30 nM.

For the molecule `Nc1cccc(-c2cc3nccc(-c4ccc(OC(F)F)c(OCC5CC5)c4)n3n2)c1`, inhibition in [1] was half-maximal at 46 nM (IC50).

`CN(C)c1cccc(-c2cc3nccc(-c4ccc(OC(F)F)c(OCC5CC5)c4)n3n2)c1` displayed a half-maximal inhibitory concentration (IC50) in assay [1] of 120 nM.

With `Oc1cccc(-c2cc3nccc(-c4ccc(OC(F)F)c(OCC5CC5)c4)n3n2)c1`, it took 21 nM to reach half-maximal inhibition in assay [1] (IC50).

As for `FC(F)Oc1ccc(-c2ccnc3cc(-c4ccccc4)nn23)cc1OCC1CC1`, in [1], the IC50 is 130 nM.

In turn, `FC(F)Oc1ccc(-c2ccnc3cc(-c4cccc(-n5cnnn5)c4)nn23)cc1OCC1CC1` showed an IC50 in assay [1] of 44 nM.

As for `CC(C)Oc1cccc(-c2cc3nccc(-c4ccc(OC(F)F)c(OCC5CC5)c4)n3n2)c1`, half-maximal inhibition in [1] (IC50) required 46 nM.

As to `FC(F)Oc1ccc(-c2ccnc3cc(-c4cc(Cl)ccc4Cl)nn23)cc1OCC1CC1`, inhibition in assay [1] was half-maximal at 200 nM (IC50).

As to `COc1cc(OC)cc(-c2cc3nccc(-c4ccc(OC(F)F)c(OCC5CC5)c4)n3n2)c1`, the IC50 in assay [1] stood at 29 nM.

Take `COc1ccc(-c2cc3nccc(-c4ccc(OC(F)F)c(OCC5CC5)c4)n3n2)cc1O`: the half-inhibitory concentration (IC50) in assay [1] is 32 nM.

On to `O=C(O)c1cccc(-c2cc3nccc(-c4ccc(OC(F)F)c(OCC5CC5)c4)n3n2)c1`, for which, in assay [1], the IC50 is 9 nM.

In assay [1], `CCN(CC)C(=O)c1cccc(-c2cc3nccc(-c4ccc(OC(F)F)c(OCC5CC5)c4)n3n2)c1` yielded an IC50 of 67 nM.

`COc1ccc(-c2ccnc3cc(-c4ccccc4)nn23)cc1OC1CCCC1`: in [1], the IC50 worked out at 70 nM.

Molecule `COc1ccc(-c2ccnc3cc(-c4ccc(Cl)cc4)nn23)cc1OC1CCCC1` came in with a concentration for half-maximal inhibition (IC50) in assay [1] of 90 nM.

Regarding `CCOc1cccc(-c2cc3nccc(-c4ccc(OC(F)F)c(OCC5CC5)c4)n3n2)c1`, in assay [1], the IC50 is 48 nM.

Take `CN(CCN)c1cccc(-c2cc3nccc(-c4ccc(OC(F)F)c(OCC5CC5)c4)n3n2)c1`: it took 47 nM to reach half-maximal inhibition in assay [1] (IC50).

With `COc1ccc(-c2ccnc3cc(-c4ccccc4Br)nn23)cc1OC1CCCC1`, it took 140 nM to reach half-maximal inhibition in [1] (IC50).

The molecule `FC(F)Oc1ccc(-c2ccnc3cc(-c4cccc(Cl)c4)nn23)cc1OCC1CC1` gave an IC50 in assay [1] of 36 nM.

On to `CC(C)(C)NC(=O)c1cccc(-c2cc3nccc(-c4ccc(OC(F)F)c(OCC5CC5)c4)n3n2)c1`, for which inhibition in [1] was half-maximal at 44 nM (IC50).

The molecule `CC(C)(C)OC(=O)N1CCN(c2cccc(-c3cc4nccc(-c5ccc(OC(F)F)c(OCC6CC6)c5)n4n3)c2)CC1` returned a half-maximal inhibitory concentration (IC50) in [1] of 54 nM.

`COc1ccc(-c2cc3nccc(-c4ccc(OC(F)F)c(OCC5CC5)c4)n3n2)cc1OC` yielded a half-inhibitory concentration (IC50) in assay [1] of 25 nM.

In turn, `COc1ccc(-c2ccnc3cc(-c4cc(Cl)ccc4Cl)nn23)cc1OC1CCCC1` came in with an IC50 in assay [1] of 30 nM.

As for `COCCOC(=O)c1cccc(-c2cc3nccc(-c4ccc(OC(F)F)c(OCC5CC5)c4)n3n2)c1`, in [1], 160 nM corresponded to half-maximal inhibition (IC50).

Take `CS(=O)(=O)CNc1cccc(-c2cc3nccc(-c4ccc(OC(F)F)c(OCC5CC5)c4)n3n2)c1`: it took 32 nM to reach half-maximal inhibition in [1] (IC50).

The molecule `FC(F)Oc1ccc(-c2ccnc3cc(-c4cccc(N5CCCCC5)c4)nn23)cc1OCC1CC1` had a half-inhibitory concentration (IC50) in assay [1] of 100 nM.

Regarding `COc1ccc(-c2ccnc3cc(-c4cccc(Br)c4)nn23)cc1OC1CCCC1`, the Activity in assay [10] was found to be 11.4%. Also, 30 nM corresponded to half-maximal inhibition in assay [1] (IC50).

`FC(F)Oc1ccc(-c2ccnc3cc(-c4cccc(C(F)F)c4)nn23)cc1OCC1CC1`: the IC50 in [1] was 39 nM.

On to `CN(C)C(=O)c1cccc(-c2cc3nccc(-c4ccc(OC(F)F)c(OCC5CC5)c4)n3n2)c1`, for which the half-maximal inhibitory concentration (IC50) in assay [1] amounted to 23 nM.

On to `FC(F)Oc1ccc(-c2ccnc3cc(-c4cccc(Br)c4)nn23)cc1OCC1CC1`, for which, in [2], the Activity was 57.1%. The same molecule had an IC50 in assay [1] of 13 nM.

`COC(=O)c1cccc(-c2cc3nccc(-c4ccc(OC(F)F)c(OCC5CC5)c4)n3n2)c1` came in with a 50% inhibitory concentration (IC50) in [1] of 37 nM.

`FC(F)Oc1ccc(-c2ccnc3cc(-c4cccnc4)nn23)cc1OCC1CC1`: the half-maximal inhibitory concentration (IC50) is 3000 nM in [3]; 9 nM in [7]; 3500 nM in assay [4]; 27 nM in [1]; more than 5000 nM in assay [5].

As to `CC(=O)Oc1cccc(-c2cc3nccc(-c4ccc(OC(F)F)c(OCC5CC5)c4)n3n2)c1`, in [1], inhibition was half-maximal at 18 nM (IC50).

As to `NC(=O)Nc1cccc(-c2cc3nccc(-c4ccc(OC(F)F)c(OCC5CC5)c4)n3n2)c1`, in [1], the IC50 is 150 nM.
